# Results collected from several papers.
# Each line is one published result; the experiments were not run side by side.
# TEK: Angiopoietin-1 receptor (TEK, Homo sapiens, UniProt Q02763)
# TEK Y897S: Angiopoietin-1 receptor (TEK, Homo sapiens, UniProt Q02763, Y897S)
# TEK R849W: Angiopoietin-1 receptor (TEK, Homo sapiens, UniProt Q02763, R849W)
SMILES,target,test,setting,measurement,value
CNCc1ccc(-c2cc(-c3nc(-c4ccc(S(=O)(=O)C(C)C)cc4)cnc3N)on2)cc1,TEK,"enzyme activity, inhibitor",0.4 µM,inhibition,0%
CC(C)(O)[C@H]1CC[C@H](Nc2ccc3ncc(-c4cccc(C(F)(F)F)c4)n3n2)CC1,TEK,"enzyme activity, inhibitor",1 µM,remaining activity,89%
Nc1ncnc2occ(-c3ccc(NC(=O)Nc4cc(C(F)(F)F)ccc4F)cc3)c12,TEK,cell-free assay,20 µM,remaining signal,0%
CNC(=O)c1cc2c(Oc3ccc(NC(=O)C4(C(=O)Nc5ccc(F)cc5)CC4)cc3)ccnc2cc1OC,TEK Y897S,"enzyme activity, inhibitor, radiometric",1 µM,inhibition,96%
Cn1cc(Cl)c2c(Oc3c(F)cc(Nc4cc(Cl)nc(N)n4)cc3F)ccnc21,TEK,"cell-free assay, competition with immobilised ligand",0.1 µM,remaining binding,100%
Cc1[nH]c(/C=C2\C(=O)Nc3ccc(F)cc32)c(C)c1C(=O)N[C@H]1CCN(C(=O)N(C)C)C1,TEK,"enzyme activity, inhibitor",1 µM,remaining activity,87%
Cc1noc([C@H]2C[C@@H](c3ccc(C(F)(F)F)cc3)CN(C(=O)N3CCS(=O)(=O)C3)C2)n1,TEK,"cell-free assay, competition with immobilised ligand",1 µM,remaining binding,100%
Cc1ccc(NC(=O)c2ccc(C)c(C(F)(F)F)c2)cc1C#Cc1nn(C2CCC(O)CC2)c2ncnc(N)c12 (centres unmarked),TEK R849W,cell-free assay,10 µM,remaining signal,0%
O=C1Nc2ccc(Cl)cc2C1=Cc1cc(Cl)c(O)c(Cl)c1,TEK,cell-free assay,0.5 µM,remaining signal,93%
Cc1c[nH]c2nccc(Oc3c(F)cc(Nc4cc(Cl)nc(N)n4)cc3F)c12,TEK,"cell-free assay, competition with immobilised ligand",0.1 µM,remaining binding,95%
CCN(CC)CCNC(=O)c1c(C)[nH]c(/C=C2\C(=O)Nc3ccc(F)cc32)c1C,TEK,"enzyme activity, inhibitor",0.3 µM,inhibition,-2%
CC(=O)N1CCC(c2ccc(C(=O)NC3=NCCN3)cc2C(F)(F)F)CC1,TEK,"cell-free assay, competition with immobilised ligand",1 µM,remaining binding,100%
O=C(CSc1nc2nccnc2c(=O)n1CCc1ccccc1)Nc1nccs1,TEK,"enzyme activity, inhibitor",10 µM,inhibition,6%
Cc1cnc(NC2CCOCC2)nc1-n1cnc(C(=O)NC(CN)c2cc(F)cc(Cl)c2)c1 (centres unmarked),TEK Y897S,"enzyme activity, inhibitor, radiometric",1 µM,remaining activity,105%
C[C@H](c1ccc(F)cc1)N(Cc1cccc(C(=O)O)c1)C(=O)c1cnc2ccccc2c1,TEK,"cell-free assay, competition with immobilised ligand",1 µM,remaining binding,98%
COc1cc2nccc(Oc3ccc(NC(=O)c4c5n(n(-c6ccc(F)cc6)c4=O)CCCC5)cc3)c2cc1OC,TEK,"enzyme activity, inhibitor",0.1 µM,inhibition,26%
O=C(Nc1cnn(-c2csc(C(=O)NC3COC3)c2)c1)Nc1ccccc1Cl,TEK,"enzyme activity, inhibitor",5 µM,remaining activity,100%
CCCCN(CCCC)C(=O)CN1C[C@@H](c2cc(OC)c3c(c2)OCO3)[C@H](C(=O)O)[C@H]1CC(C)(C)CCC,TEK,"cell-free assay, competition with immobilised ligand",1 µM,remaining binding,100%
CCCOc1ccc(OC)c(F)c1C(=O)c1ccc(C(=O)N[C@@H]2CNC[C@H]2NC(=O)c2ccc3[nH]ncc3c2)cc1,TEK R849W,"enzyme activity, inhibitor",10 µM,remaining activity,46%
Cc1ccc(C(=O)NCc2ccsc2)cc1C#Cc1cn(C(C)C)c2ncnc(N)c12,TEK,"enzyme activity, inhibitor",1 µM,activity vs control,6%
CN(C)c1ncnc(-c2ccc3nc(Nc4cc(CN5CCN(C(=O)CC(F)(F)F)CC5)ccn4)[nH]c3c2)c1Cl,TEK,"cell-free assay, competition with immobilised ligand",1 µM,remaining binding,87%
Cc1ccc(Nc2nccc(N(C)c3ccc4c(C)n(C)nc4c3)n2)cc1S(N)(=O)=O,TEK,cell-free assay,0.5 µM,remaining signal,69.3%
CCOc1cc(-c2nncn2C)ccc1Nc1ncc2cc(C)nc(NCC(C)(C)C)c2n1,TEK,"enzyme activity, inhibitor, FRET",1 µM,inhibition,< 15%
COc1cc(Nc2cnc(C#N)c(O[C@H](C)CN(C)C)n2)ncc1-c1cnn(C)c1,TEK,"enzyme activity, inhibitor, radiometric",10 µM,remaining activity,90%
CC(C)(C)c1nc2c(s1)c1nc(N)ncc1c1ccc(NS(=O)(=O)c3c(F)cccc3F)c(F)c12,TEK,"enzyme activity, inhibitor, radiometric",1 µM,remaining activity,79%
N#CCCc1ccc2c(c1)-c1[nH]c3ccc([N+](=O)[O-])cc3c1CC(=O)N2,TEK,cell-free assay,0.5 µM,remaining signal,97.6%
CCCOc1ccc([C@H]2[C@H](C(=O)O)[C@@H](c3ccc4c(c3)OCO4)CN2CC(=O)Nc2c(CC)cccc2CC)cc1,TEK,"cell-free assay, competition with immobilised ligand",1 µM,remaining binding,100%
Cc1cc(NC(=O)c2cccc3cc(-c4cccc5[nH]nc(N)c45)ccc23)ccc1F,TEK R849W,"enzyme activity, inhibitor",0.1 µM,activity vs control,93%
COc1cc2ncnc(Nc3ccc(Oc4ccccc4)cc3C)c2cc1OC,TEK,"enzyme activity, inhibitor",1 µM,inhibition,13%
